From ChEMBL document CHEMBL3860041, “Synthesis, biological evaluation and molecular modeling study of some new methoxylated 2-benzylthio-quinazoline-4(3H)-ones as nonclassical antifolates” (Bioorg Med Chem Lett, 2016)

Legend:
[1] = Growth inhibition of human breast cancer cells after 48 hrs by SRB assay; type: functional; details: Cancer cell lines
In short: (§1)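 Follow-up NCI panel testing over a 5-log dose range for each cell line. GI50, TGI and LC50 were monitored, with 5-fluorouracil run as the positive control. Values are grouped by tumour subpanel.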

[2] = Growth inhibition of human ACHN cells at 10 uM after 48 hrs by SRB assay relative to control; type: functional; details: read-out: GI
In short: (§2)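 NCI 60-cell-line panel, nine tumor subpanels; compounds tested at a single dose of 10 μM in the primary screen.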

[3] = Growth inhibition of human CNS cancer cells after 48 hrs by SRB assay; type: functional; details: Cancer cell lines
In short: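 Five-log dose range against NCI tumor cell lines, monitoring GI50, TGI and LC50 for each cell line; MG-MID values derived across the panel; 5-fluorouracil positive control.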

[4] = Growth inhibition of human HT-29 cells at 10 uM after 48 hrs by SRB assay relative to control; type: functional; details: HT-29, 48 h, read-out: GI; in short: as §2
[5] = Growth inhibition of human A498 cells at 10 uM after 48 hrs by SRB assay relative to control; type: functional; details: A498, 48 h, read-out: GI; in short: as §2
Cancer cell lines [6] = assay: Potency index, ratio of 5-fluorouracil GI50 to compound GI50 for human renal cancer cells; type: functional
In short: (§3)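 GI50 for each cell line came from NCI panel testing over a 5-log dose range, with 5-fluorouracil tested alongside as the reference drug. The index relates the 5-fluorouracil GI50 to the compound GI50 within each tumour subpanel.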

Cancer cell lines [7] = assay: Potency index, ratio of 5-fluorouracil GI50 to compound GI50 for human CNS cancer cells; type: functional; in short: as §3
Cancer cell lines [8] = assay: Potency index, ratio of 5-fluorouracil GI50 to compound GI50 for human prostate cancer cells; type: functional; in short: as §3
[9] = Growth inhibition of human MOLT4 cells at 10 uM after 48 hrs by SRB assay relative to control; type: functional; details: MOLT-4, 48 h, read-out: GI; in short: as §2
[10] = Growth inhibition of human UACC257 cells at 10 uM after 48 hrs by SRB assay relative to control; type: functional; details: UACC-257, 48 h, read-out: GI
In short: (§4)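 Primary screen across the full NCI 60 human tumour cell line panel, which covers nine tumour subpanels. A single dose of 10 μM was applied to each line, and growth was recorded for each cell line.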

[11] = Growth inhibition of human MCF7 cells at 10 uM after 48 hrs by SRB assay relative to control; type: functional; details: MCF7, 48 h, read-out: GI; in short: as §2
[12] = Growth inhibition of human prostate cancer cells after 48 hrs by SRB assay; type: functional; details: Cancer cell lines; in short: as §1
[13] = Growth inhibition of human BT549 cells at 10 uM after 48 hrs by SRB assay relative to control; type: functional; details: BT-549, 48 h, read-out: GI; in short: as §2
[14] = Growth inhibition of human HOP92 cells at 10 uM after 48 hrs by SRB assay relative to control; type: functional; details: HOP-92, 48 h, read-out: GI; in short: as §2
[15] = Growth inhibition of human HCT116 cells at 10 uM after 48 hrs by SRB assay relative to control; type: functional; details: HCT-116, 48 h, read-out: GI; in short: as §2
[16] = Growth inhibition of human K562 cells at 10 uM after 48 hrs by SRB assay relative to control; type: functional; details: K562, 48 h, read-out: GI; in short: as §2
[17] = Growth inhibition of human LOXIMVI cells at 10 uM after 48 hrs by SRB assay relative to control; type: functional; details: LOX IMVI, read-out: GI; in short: as §2
[18] = Growth inhibition of human UACC62 cells at 10 uM after 48 hrs by SRB assay relative to control; type: functional; details: UACC-62, 48 h, read-out: GI; in short: as §4
[19] = Growth inhibition of human SF268 cells at 10 uM after 48 hrs by SRB assay relative to control; type: functional; details: SF-268, 48 h, read-out: GI; in short: as §2
[20] = Growth inhibition of human Caki1 cells at 10 uM after 48 hrs by SRB assay relative to control; type: functional; details: CAKI-1, 48 h, read-out: GI; in short: as §2
[21] = Growth inhibition of human UO31 cells at 10 uM after 48 hrs by SRB assay relative to control; type: functional; details: UO-31, 48 h, read-out: GI; in short: as §4
[22] = Growth inhibition of human RPMI8226 cells at 10 uM after 48 hrs by SRB assay relative to control; type: functional; details: RPMI-8226, 48 h, read-out: GI; in short: as §2
[23] = Growth inhibition of human SW620 cells at 10 uM after 48 hrs by SRB assay relative to control; type: functional; details: SW-620, 48 h, read-out: GI; in short: as §4
[24] = Growth inhibition of human NCI-H23 cells at 10 uM after 48 hrs by SRB assay relative to control; type: functional; details: NCI-H23, 48 h, read-out: GI; in short: as §2
Dihydrofolate reductase = biological target: T1, Dihydrofolate reductase (Bos taurus, UniProt P00376); assay: Inhibition of bovine liver DHFR preincubated for 2 mins followed by addition of FH2 as substrate and NADPH
T1 sequence (P00376 whole entry): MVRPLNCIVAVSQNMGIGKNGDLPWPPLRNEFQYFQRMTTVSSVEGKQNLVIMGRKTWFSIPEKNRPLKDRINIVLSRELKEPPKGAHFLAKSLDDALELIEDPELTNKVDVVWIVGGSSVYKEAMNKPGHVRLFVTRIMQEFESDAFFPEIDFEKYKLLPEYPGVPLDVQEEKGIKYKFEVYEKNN

[25] = Growth inhibition of human leukemia cells after 48 hrs by SRB assay; type: functional; details: Leukemia cell; in short: as §1
[26] = Growth inhibition of human OVCAR4 cells at 10 uM after 48 hrs by SRB assay relative to control; type: functional; details: OVCAR-4, 48 h, read-out: GI; in short: as §2
[27] = Growth inhibition of human SK-MEL-5 cells at 10 uM after 48 hrs by SRB assay relative to control; type: functional; details: SK-MEL-5, 48 h, read-out: GI; in short: as §4
[28] = Growth inhibition of human SK-MEL-28 cells at 10 uM after 48 hrs by SRB assay relative to control; type: functional; details: SK-MEL-28, 48 h, read-out: GI; in short: as §4
[29] = Growth inhibition of human IGROV1 cells at 10 uM after 48 hrs by SRB assay relative to control; type: functional; details: IGROV-1, 48 h, read-out: GI; in short: as §2
[30] = Growth inhibition of human SR cells at 10 uM after 48 hrs by SRB assay relative to control; type: functional; details: read-out: GI; in short: as §4
Cancer cell lines [31] = assay: Potency index, ratio of 5-fluorouracil GI50 to compound GI50 for human breast cancer cells; type: functional; in short: as §3
[32] = Growth inhibition of human SF539 cells at 10 uM after 48 hrs by SRB assay relative to control; type: functional; details: SF-539, 48 h, read-out: GI; in short: as §2

## COc1cc(CSc2nc3ccc(Cl)cc3c(=O)n2Cc2ccccc2)cc(OC)c1OC
[1]
  GI50: 3.3 µM
  LC50: > 100 µM
  TGI: 59.1 µM
[2]
  inhibition of growth at 10 µM: 59.7%
[3]
  GI50: 4.2 µM
  LC50 (lethal concentration, 50% net cell kill): 81.8 µM
  TGI: 49.8 µM
[4]
  inhibition of growth at 10 µM: 88.3%
[5]
  inhibition of growth at 10 µM: 76%
Cancer cell lines [6]
  RatioGI50: 2 - 10
Cancer cell lines [7]
  RatioGI50: 2 - 10
Cancer cell lines [8]
  RatioGI50: 2 - 10
[9]
  inhibition of growth at 10 µM: 70.6%
[10]
  inhibition of growth at 10 µM: 53.5%
[11]
  inhibition of growth at 10 µM: 85.7%
[12]
  GI50: 4 µM
  LC50 (concentration killing 50% of cells): > 100 µM
  TGI: > 100 µM
[13]
  inhibition of growth at 10 µM: 78.3%
[14]
  inhibition of growth at 10 µM: 28.7%
[15]
  inhibition of growth at 10 µM: 79.2%
[16]
  inhibition of growth at 10 µM: 87.2%
[17]
  inhibition of growth at 10 µM: 60.7%
[18]
  inhibition of growth at 10 µM: 84.8%
[19]
  inhibition of growth at 10 µM: 59.1%
[20]
  inhibition of growth at 10 µM: 73.3%
[21]
  inhibition of growth at 10 µM: 72.9%
[22]
  inhibition of growth at 10 µM: 31.3%
[23]
  inhibition of growth at 10 µM: 71.4%
[24]
  inhibition of growth at 10 µM: 74.9%
Dihydrofolate reductase
  IC50: 4 µM
[25]
  GI50: 3 µM
  TGI: 87.9 µM
[25]; read-out: LC50 (the source's name)
  CC50: > 100 µM
[26]
  inhibition of growth at 10 µM: 48%
[27]
  inhibition of growth at 10 µM: 74.4%
[28]
  inhibition of growth at 10 µM: 56.3%
[29]
  inhibition of growth at 10 µM: 64.7%
[30]
  inhibition of growth at 10 µM: 76.9%
Cancer cell lines [31]
  RatioGI50: 2 - 10
[32]
  inhibition of growth at 10 µM: 94.2%
